What was measured:
[1] = biological target: T1, Substance-K receptor (Oryctolagus cuniculus, UniProt P79218); assay: Functional potency against Tachykinin receptor 2 (NK2) in rabbit pulmonary artery assay; conditions: read-out: pA2 (converted)
T1 sequence (P79218 whole entry): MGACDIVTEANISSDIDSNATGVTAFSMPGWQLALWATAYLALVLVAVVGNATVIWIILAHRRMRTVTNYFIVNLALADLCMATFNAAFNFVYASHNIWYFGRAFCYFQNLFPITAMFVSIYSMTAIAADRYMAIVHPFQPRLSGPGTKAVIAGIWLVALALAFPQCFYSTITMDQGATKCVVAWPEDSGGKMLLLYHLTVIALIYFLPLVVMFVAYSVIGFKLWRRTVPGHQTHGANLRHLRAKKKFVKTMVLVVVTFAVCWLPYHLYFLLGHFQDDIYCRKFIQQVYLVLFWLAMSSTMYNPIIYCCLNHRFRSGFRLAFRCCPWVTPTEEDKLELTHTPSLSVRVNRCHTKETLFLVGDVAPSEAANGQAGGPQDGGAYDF
Method in brief: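 Rabbit pulmonary artery preparation; antagonism of contractions evoked by the selective NK2 agonist [β-ala8]NKA(4–10); result expressed as pA2. Each determination n ≥ 2, every experiment run in triplicate.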

[2] = species on record: Homo sapiens; assay: In vitro microsomal stability in human liver microsomes (HLM); format: functional

SMILES | Kb [1] [nM] | half-life [2] [min]
O=C1CCC(CCN2CC(N3CCOCC3)C2)(c2ccc(Cl)c(Cl)c2)CN1C1CCCCC1 (stereo not drawn) | 0.126 | < 10
O=C1CCC(CCN2CC(N3CCOCC3)C2)(c2ccc(Cl)c(Cl)c2)CN1Cc1ccc(F)cc1 (stereo not drawn) | 20 | –
CN(CC(CCN1CCC(O)(c2ccccc2)CC1)c1ccc(Cl)c(Cl)c1)C(=O)c1ccccc1 (stereo not drawn) | 0.316 | < 10
NS(=O)(=O)N1CCN(C2CN(CCC3(c4ccc(Cl)c(Cl)c4)CCC(=O)N(CC4CC4)C3)C2)CC1 (stereo not drawn) | 1.26 | > 120
CC(=O)N1CCN(C2CN(CCC3(c4ccc(Cl)c(Cl)c4)CCC(=O)N(Cc4ccccc4)C3)C2)CC1 (stereo not drawn) | 1.58 | –
CS(=O)(=O)NC1CCN(C2CN(CCC3(c4ccc(Cl)c(Cl)c4)CCC(=O)N(CC4CC4)C3)C2)CC1 (stereo not drawn) | 10 | –
O=C1CCC(CCN2CC(N3CCSCC3)C2)(c2ccc(Cl)c(Cl)c2)CN1Cc1ccccc1 (stereo not drawn) | 1 | –
CCOC1CCN(C2CN(CCC3(c4ccc(Cl)c(Cl)c4)CCC(=O)N(CC4CC4)C3)C2)CC1 (stereo not drawn) | 6.31 | –
O=C1CC[C@@](CCN2CC(N3CCOCC3)C2)(c2ccc(Cl)c(Cl)c2)CN1CC1CCCCC1 | 631 | 84
NC(=O)N1CCN(C2CN(CCC3(c4ccc(Cl)c(Cl)c4)CCC(=O)N(CC4CC4)C3)C2)CC1 (stereo not drawn) | 5.01 | –
CC(=O)NC1CCN(C2CN(CCC3(c4ccc(Cl)c(Cl)c4)CCC(=O)N(CC4CC4)C3)C2)CC1 (stereo not drawn) | 15.8 | –
O=C1CC[C@](CCN2CC(N3CCOCC3)C2)(c2ccc(Cl)c(Cl)c2)CN1CC1CCCCC1 | – | 14
Cc1ccc(CN2CC(CCN3CC(N4CCOCC4)C3)(c3ccc(Cl)c(Cl)c3)CCC2=O)cc1 (stereo not drawn) | 6.31 | –
O=C1CCC(CCN2CC(N3CCOC(c4ccccc4)C3)C2)(c2ccc(Cl)c(Cl)c2)CN1Cc1ccccc1 (stereo not drawn) | 10 | –
CNS(=O)(=O)N1CCN(C2CN(CCC3(c4ccc(Cl)c(Cl)c4)CCC(=O)N(CC4CC4)C3)C2)CC1 (stereo not drawn) | 3.16 | –
O=C1CCC(CCN2CCC(O)(c3ccccc3)CC2)(c2ccc(Cl)c(Cl)c2)CN1Cc1ccccc1 (stereo not drawn) | 1.26 | 30
O=C1CCC(CCN2CC(N3CCC(O)C3)C2)(c2ccc(Cl)c(Cl)c2)CN1Cc1ccccc1 (stereo not drawn) | 2 | –
O=C1CCC(CCN2CC(N3CC[S+]([O-])CC3)C2)(c2ccc(Cl)c(Cl)c2)CN1Cc1ccccc1 (stereo not drawn) | 0.631 | –
O=C1CCC(CCN2CC(N3C4CCC3CC(O)C4)C2)(c2ccc(Cl)c(Cl)c2)CN1Cc1ccccc1 (stereo not drawn) | 0.631 | –

Continued, in another order:

Kb [1] [nM] | SMILES | half-life [2] [min]
100 | O=C1CCC(CCN2CC(N3CCOCC3)C2)(c2ccc(Cl)c(Cl)c2)CN1Cc1ccncc1 (stereo not drawn) | –
> 10000 | O=C1CCC(CCN2CC(N3CCOCC3)C2)(c2ccc(Cl)c(Cl)c2)CN1 (stereo not drawn) | –
5.01 | O=C1CCC(CCN2CC(N3CCNCC3)C2)(c2ccc(Cl)c(Cl)c2)CN1Cc1ccccc1 (stereo not drawn) | –
0.631 | CS(=O)(=O)N1CCN(C2CN(CCC3(c4ccc(Cl)c(Cl)c4)CCC(=O)N(Cc4ccccc4)C3)C2)CC1 (stereo not drawn) | –
3.16 | CN(CCO)C1CN(CCC2(c3ccc(Cl)c(Cl)c3)CCC(=O)N(Cc3ccccc3)C2)C1 (stereo not drawn) | –
1.58 | O=C1CCC(CCN2CC(N3CCC(O)CC3)C2)(c2ccc(Cl)c(Cl)c2)CN1CC1CC1 (stereo not drawn) | –
15.8 | CN1CCN(C2CN(CCC3(c4ccc(Cl)c(Cl)c4)CCC(=O)N(Cc4ccccc4)C3)C2)CC1 (stereo not drawn) | –
0.398 | O=C(O)C1CCN(C2CN(CCC3(c4ccc(Cl)c(Cl)c4)CCC(=O)N(CC4CC4)C3)C2)CC1 (stereo not drawn) | –
2 | O=C1CCC(CCN2CC(N3CCCOCC3)C2)(c2ccc(Cl)c(Cl)c2)CN1Cc1ccccc1 (stereo not drawn) | –
0.0794 | O=C1CCC(CCN2CC(N3CCC(O)CC3)C2)(c2ccc(Cl)c(Cl)c2)CN1Cc1ccccc1 (stereo not drawn) | –
2 | O=C1CCC(CCN2CC(N3CCCC(O)C3)C2)(c2ccc(Cl)c(Cl)c2)CN1Cc1ccccc1 (stereo not drawn) | –
0.501 | O=C1CCC(CCN2CC(N3CCOCC3)C2)(c2ccc(Cl)c(Cl)c2)CN1Cc1ccccc1 (stereo not drawn) | 70
12.6 | O=C1CCC(CCN2CC(N3CCNCC3)C2)(c2ccc(Cl)c(Cl)c2)CN1CC1CC1 (stereo not drawn) | –
10 | CN(C)S(=O)(=O)N1CCN(C2CN(CCC3(c4ccc(Cl)c(Cl)c4)CCC(=O)N(CC4CC4)C3)C2)CC1 (stereo not drawn) | –
2 | NC1CCN(C2CN(CCC3(c4ccc(Cl)c(Cl)c4)CCC(=O)N(CC4CC4)C3)C2)CC1 (stereo not drawn) | 30
3.16 | CS(=O)(=O)N1CCN(C2CN(CCC3(c4ccc(Cl)c(Cl)c4)CCC(=O)N(CC4CC4)C3)C2)CC1 (stereo not drawn) | < 10
1.26 | O=C1CCC(CCN2CC(N3CCS(=O)(=O)CC3)C2)(c2ccc(Cl)c(Cl)c2)CN1Cc1ccccc1 (stereo not drawn) | –
3.16 | CC(=O)NC1(c2ccccc2)CCN(C2CN(CCC3(c4ccc(Cl)c(Cl)c4)CCC(=O)N(CC4CC4)C3)C2)CC1 (stereo not drawn) | –
1.26 | O=C1CCC(CCN2CC(N3CCOCC3)C2)(c2ccc(Cl)c(Cl)c2)CN1CC1CCCCC1 (stereo not drawn) | 70
0.501 | Cc1ccccc1CN1CC(CCN2CC(N3CCOCC3)C2)(c2ccc(Cl)c(Cl)c2)CCC1=O (stereo not drawn) | –
2.51 | Cc1cccc(CN2CC(CCN3CC(N4CCOCC4)C3)(c3ccc(Cl)c(Cl)c3)CCC2=O)c1 (stereo not drawn) | –
2.51 | O=C1CCC(CCN2CC(N3CCOCC3=O)C2)(c2ccc(Cl)c(Cl)c2)CN1Cc1ccccc1 (stereo not drawn) | –
1.26 | O=C1CCN(C2CN(CCC3(c4ccc(Cl)c(Cl)c4)CCC(=O)N(CC4CC4)C3)C2)CC1 (stereo not drawn) | –
7.94 | O=C1CCC(CCN2CC(N3CCOCC3)C2)(c2ccc(Cl)c(Cl)c2)CN1CC1CC1 (stereo not drawn) | 120

Reference: ChEMBL document CHEMBL1135664, “Structure-activity relationships of 1-alkyl-5-(3,4-dichlorophenyl)- 5-[2-[(3-substituted)-1-azetidinyl]ethyl]-2-piperidones. 1. Selective antagonists of the neurokinin-2 receptor” (J Med Chem, 2002)
